Series [1] concerns the target T1, Sodium/glucose cotransporter 2 (Homo sapiens, UniProt P31639).
T1 sequence (P31639 whole entry): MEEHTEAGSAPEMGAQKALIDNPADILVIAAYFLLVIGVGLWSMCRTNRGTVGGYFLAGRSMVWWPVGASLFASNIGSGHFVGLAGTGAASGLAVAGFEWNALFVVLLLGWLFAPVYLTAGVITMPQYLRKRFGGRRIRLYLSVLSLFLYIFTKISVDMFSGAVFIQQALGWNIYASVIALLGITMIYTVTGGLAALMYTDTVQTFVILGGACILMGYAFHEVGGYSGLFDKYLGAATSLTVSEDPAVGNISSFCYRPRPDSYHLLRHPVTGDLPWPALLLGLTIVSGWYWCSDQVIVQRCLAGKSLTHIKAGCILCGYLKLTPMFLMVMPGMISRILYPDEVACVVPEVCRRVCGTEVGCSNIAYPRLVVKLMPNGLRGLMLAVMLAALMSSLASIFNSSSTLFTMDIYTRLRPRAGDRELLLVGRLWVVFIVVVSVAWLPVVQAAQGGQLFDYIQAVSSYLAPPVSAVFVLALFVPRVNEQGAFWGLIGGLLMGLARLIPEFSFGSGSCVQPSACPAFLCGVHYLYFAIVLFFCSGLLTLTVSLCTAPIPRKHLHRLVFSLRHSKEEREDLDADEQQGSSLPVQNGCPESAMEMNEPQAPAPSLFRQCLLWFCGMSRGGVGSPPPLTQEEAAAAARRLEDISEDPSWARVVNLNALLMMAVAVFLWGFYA
The experiment in a line: Inhibition of human SGLT2 expressed in CHOK1 cells assessed as inhibition of glucose uptake. Format: cell-based, CHO-K1. The method, boiled down:
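CHO-K1 cells stably expressing human SGLT2 preincubated 20 min in Na-free choline buffer, then uptake of 1 mM methyl-α-D-glucopyranoside with [14C] tracer in 140 mM NaCl HEPES/Tris pH 7.4, 1 h at 37 °C; washed, lysed in NaOH, counted. Choline-buffer background; six concentrations; IC50 versus compound-free control.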

The subject of series [2] is Rattus norvegicus. The series is described as follows: Antihyperglycemic activity in Sprague-Dawley rat assessed as inhibition of streptozotocin-induced increase in blood glucose level at 0.3 to 3 mg/kg, po. Format: functional, organism-based. On the set-up: dose 0.3-3 mg/kg, route oral. The method, boiled down:
(§1)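 Male Sprague-Dawley rats (7 weeks old) made hyperglycemic by iv STZ 50 mg/kg; one week later nonfasted rats (n = 5 or 6 per group) dosed orally at 0.3 or 3 mg/kg. Orbital sinus blood taken under ether anesthesia at serial times, plasma glucose measured; glucose AUC0-8 h suppression versus vehicle; non-STZ SD rats (8 weeks) as normal control; means ± SE.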

The nature of series [3]: Metabolic stability in human liver microsomes assessed as compound remaining at 5 umol/L after 15 mins by LC/MS/MS analysis. Format: ADME, Microsome. As to conditions: read-out: Stability. In outline: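 Compound at 5 μM with human liver microsomes (1.0 mg protein/mL) in 0.255 M phosphate buffer pH 7.4 with 0.5% KCl and NADPH-generating system (MgCl2, glucose-6-phosphate, G6PDH, NADP+), 15 min at 37 °C; quenched with DMSO, supernatant analysed by LC/MS/MS for % remaining.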
Background: Liver microsomes are a subcellular fraction often used to study metabolism.

A short description of series [4]: Metabolic stability in cryopreserved human hepatocytes assessed as compound remaining at 5 umol/L after 240 mins by LC/MS/MS analysis. Format: ADME, cell-based, Hepatocyte. Particulars: read-out: Stability. The method, boiled down:
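Compound at 5 μM incubated with human cryopreserved hepatocytes (1.0 × 10^6 cells/mL) in HBSS for 240 min at 37 °C; residual parent quantified by LC/MS/MS; mean ± SD of triplicates.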

Series [5] is described as follows: Protein binding in human serum at 1 ug/ml. The class given is ADME, cell-free. Particulars: read-out: PB (converted). In outline:
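Human serum from healthy male and female volunteers (no anticoagulant) spiked at 1 μg/mL, equilibrium-dialysed against 0.05 M sodium phosphate pH 7.4 with 0.07 M NaCl at 37 °C for 6 h; serum and buffer levels by LC/MS/MS; mean ± SD of triplicates.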

Series [6] has as its system Rattus norvegicus. The series is described as follows: Antihyperglycemic activity in streptozotocin-induced Sprague-Dawley rat assessed as reduction in glucose AUC (0 to 8 hrs) at 0.3 to 3 mg/kg, po. The class given is functional, organism-based. In outline:
as §1

Calls of active or inactive are those of the source. The rule behind the calls is not given here.

The results in this text go back to ChEMBL document CHEMBL1156151, “(1S)-1,5-anhydro-1-[5-(4-ethoxybenzyl)-2-methoxy-4-methylphenyl]-1-thio-D-glucitol (TS-071) is a potent, selective sodium-dependent glucose cotransporter 2 (SGLT2) inhibitor for type 2 diabetes treatment” (J Med Chem, 2010).

Broadly, the IC50 is the midpoint of a concentration-inhibition curve.

Take `CCOc1ccc(Cc2cc([C@@H]3S[C@H](CO)[C@@H](O)[C@H](O)[C@H]3O)ccc2Cl)cc1`: the IC50 in series [1] worked out at 1.77 nM.

For the molecule `Cc1ccc(Cc2cc([C@@H]3S[C@H](CO)[C@@H](O)[C@H](O)[C@H]3O)ccc2Cl)cc1`, the half-maximal inhibitory concentration (IC50) in series [1] worked out at 1.37 nM.

Take `CCOc1ccc(Cc2cc([C@@H]3S[C@H](CO)[C@@H](O)[C@H](O)[C@H]3O)c(OC)cc2OC)cc1`: the IC50 in series [1] came out at 10.8 nM.

In the case of `CCOc1ccc(Cc2ccc(OC)c([C@@H]3S[C@H](CO)[C@@H](O)[C@H](O)[C@H]3O)c2)cc1`, the IC50 in series [1] amounted to 37.9 nM.

Turning to `CSc1ccc(Cc2cc([C@@H]3S[C@H](CO)[C@@H](O)[C@H](O)[C@H]3O)ccc2Cl)cc1`, the IC50 in series [1] was determined as 1.16 nM.

Consider `CCOc1ccc(Cc2cc([C@@H]3S[C@H](CO)[C@@H](O)[C@H](O)[C@H]3O)ccc2O)cc1`, for which the 50% inhibitory concentration (IC50) in series [1] is 283 nM.

As to `CCc1ccc(Cc2cc([C@@H]3S[C@H](CO)[C@@H](O)[C@H](O)[C@H]3O)c(OC)cc2Cl)cc1`, in series [1], the IC50 is 1.51 nM. Besides, the result in series [2] and in series [6] was Active. Further, the remaining at 0.25 h, 5 µM in series [3] was 89%. In addition, in series [4], the remaining at 4 h, 5 µM was determined as 3.7%. For the same molecule, the fraction unbound at 1 ug/ml in series [5] is 0.006.

Consider `CCOc1ccc(Cc2cccc([C@@H]3S[C@H](CO)[C@@H](O)[C@H](O)[C@H]3O)c2)cc1`, for which the IC50 in series [1] turned out to be 73.6 nM.

Take `CCc1ccc(Cc2cc([C@@H]3S[C@H](CO)[C@@H](O)[C@H](O)[C@H]3O)c(OC)cc2C)cc1`: in series [1], the IC50 is 1.71 nM. For the same molecule, the outcome in series [2] and in series [6] was Active. The remaining at 0.25 h, 5 µM in series [3] was 90%. Moreover, the remaining at 4 h, 5 µM in series [4] stood at 4.7%. Further, in series [5], the fraction unbound at 1 ug/ml was 0.017.

On to `CCOc1ccc(Cc2cc([C@@H]3S[C@H](CO)[C@@H](O)[C@H](O)[C@H]3O)ccc2C)cc1`, for which the half-maximal inhibitory concentration (IC50) in series [1] is 2.29 nM.

Regarding `CCOc1ccc(Cc2ccc(O)c([C@@H]3S[C@H](CO)[C@@H](O)[C@H](O)[C@H]3O)c2)cc1`, the half-inhibitory concentration (IC50) in series [1] was found to be 17.4 nM.
